According to ChEMBL document CHEMBL1158703, “Psychopharmacological profile of the alkaloid psychollatine as a 5HT2A/C serotonin modulator” (2005):
Calls of active or inactive are those of the source.

How the values were obtained:
Mus musculus [1] = test: Anxiolytic activity against CF1 mouse assessed as suppression of oxotremorine-treated tremors at 3 mg/kg; format: functional, organism-based; design: dose 3 mg/kg
Method in brief: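 Mice received treatment i.p. 30 min before oxotremorine 0.5 mg/kg in saline. Each mouse was then placed alone in a transparent cage immediately after injection and tremor was scored. Data given as median (interquartile range); Kruskal–Wallis then Mann–Whitney U against saline + oxotremorine.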

Mus musculus [2] = test: Anxiolytic activity against CF1 mouse assessed as increase in number of head dips at 0.75 mg/kg after 30 mins in presence of picrotoxin by hole-board assay; format: functional, organism-based; design: dose 0.75 mg/kg
Method in brief: (§1)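 Hole-board with photocell-counted head-dips; the board was marked into 16 squares of 10×10 cm. Male CF1 mice were acclimatised ≥1 h in dim light. Diazepam in 10% propylene glycol was given i.p. 30 min before testing. Picrotoxin 1 mg/kg i.p. was given 30 min before treatment. Head-dips, squares crossed and rearings were recorded over 5 min. N = 8–15, ANOVA then SNK.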

Mus musculus [3] = test: Effect on locomotory activity in CF1 mouse assessed as change in spontaneous activity at 3 to 30 mg/kg; format: functional, organism-based
Method in brief: (§2)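 Mice were habituated singly for 10 min in photocell activity cages and then dosed i.p. Diazepam was given in 10% propylene glycol. After 30 min, crossings were recorded for 15 min. n = 10–16, ANOVA then SNK.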

Mus musculus [4] = test: Anxiolytic activity against CF1 mouse assessed as increase in number of rearings at 0.75 mg/kg after 30 mins in presence of picrotoxin by hole-board assay; format: functional, organism-based; design: dose 0.75 mg/kg; method in brief: as §1
Mus musculus [5] = test: Effect on locomotory activity in CF1 mouse assessed as change in spontaneous activity at 0.75 and 0.85 mg/kg; format: functional, organism-based; design: dose 0.85 mg/kg; method in brief: as §2
Mus musculus [6] = test: Anxiolytic activity against CF1 mouse assessed as increase in latency to enter in the dark compartment 0.85 mg/kg in presence of picrotoxin for 5 mins; format: functional, organism-based; design: dose 0.85 mg/kg
Method in brief: (§3)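 Light/dark box with a small black compartment and a large white one lit at 400 lx. Male CF1 mice were acclimatised for ≥1 h under dim red light. Diazepam in 10% propylene glycol was given i.p. 30 min before testing. Picrotoxin 1 mg/kg i.p. in saline was given 30 min before treatment. Read-outs: latency to first entry and time spent in the light area. N = 8–22, ANOVA then SNK.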

Mus musculus [7] = test: Anticonvulsant activity against CF1 mouse assessed as protection against PTZ-induced convulsions at 0.8 mg/kg, ip for 60 mins; format: functional; details: route intraperitoneal
Method in brief: (§4)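 Male adult CF1 mice (2 months at purchase, housed ≥2 weeks at 22 °C, 12 h light/dark). Drug given i.p. (0.1 mL/10 g); 30 min later PTZ 88 mg/kg s.c. Each mouse then observed singly for 60 min for clonic convulsions lasting >3 s. n = 10 per group. Fisher's exact test against vehicle (saline or 10% propylene glycol).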

Mus musculus [8] = test: Anxiolytic activity against CF1 mouse assessed as increase in number of crossings at 0.75 mg/kg after 30 mins in presence of picrotoxin by hole-board assay; format: functional, organism-based; design: dose 0.75 mg/kg; method in brief: as §1
Mus musculus [9] = test: Anxiolytic activity against CF1 mouse assessed as increase in time spent in light compartment at 0.85 mg/kg for 5 mins; format: functional, organism-based; design: dose 0.85 mg/kg; method in brief: as §3
Mus musculus [10] = test: Anticonvulsant activity against CF1 mouse assessed as protection against PTZ-induced convulsions at 20 mg/kg, ip for 60 mins; format: functional; details: route intraperitoneal; method in brief: as §4
Mus musculus [11] = test: Anxiolytic activity against CF1 mouse assessed as increase in number of rearings at 0.75 mg/kg after 30 mins by hole-board assay; format: functional, organism-based; design: dose 0.75 mg/kg; method in brief: as §1
Mus musculus [12] = test: Anxiolytic activity against CF1 mouse assessed as increase in number of crossings at 0.75 mg/kg after 30 mins by hole-board assay; format: functional, organism-based; design: dose 0.75 mg/kg; method in brief: as §1
Mus musculus [13] = test: Anxiolytic activity against CF1 mouse assessed as increase in number of head dips at 0.75 mg/kg after 30 mins by hole-board assay; format: functional, organism-based; design: dose 0.75 mg/kg; method in brief: as §1
Mus musculus [14] = test: Anxiolytic activity against CF1 mouse assessed as increase in time spent in light compartment at 0.85 mg/kg in presence of picrotoxin for 5 mins; format: functional, organism-based; design: dose 0.85 mg/kg; method in brief: as §3
Mus musculus [15] = test: Anxiolytic activity against CF1 mouse assessed as increase in latency to enter in the dark compartment 0.85 mg/kg for 5 mins; format: functional, organism-based; design: dose 0.85 mg/kg; method in brief: as §3
Mus musculus [16] = test: Antidepressant activity in CF1 mouse assessed as decrease in duration of immobility at 0.15 mg/kg during final 4 mins of the 6 mins session by forced swimming test; format: functional
Method in brief: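 Male adult CF1 mice, dosed i.p. Each mouse made to swim for 6 min in a 30 cm diameter cylinder holding 20 cm of water at 25 ± 1 °C. Immobility time was scored over the last 4 min. N = 10 per group, mean ± SEM, ANOVA against saline.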

Mus musculus [17] = test: Effect on short term memory of CF1 mouse assessed as reduction in latency during aquisition at 0.15 mg/kg by passive avoidance test; format: functional
Mus musculus [18] = test: Effect on short term memory of CF1 mouse assessed as reduction in step down latency at 0.15 mg/kg by passive avoidance test; format: functional
Mus musculus [19] = test: Effect on long term memory of CF1 mouse assessed as reduction in step down latency at 0.15 mg/kg by passive avoidance test; format: functional
Method in brief: (§5)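 Step-down inhibitory avoidance in male CF1 mice. Training used a 0.3 mA scrambled footshock for 15 s on stepping down. The test session was 24 h later without shock, with a 300 s cutoff. For acquisition effects, drug (MK-801 or diazepam in 10% propylene glycol, i.p.) was given 30 min before training; the post-training group was dosed immediately after training. N = 20, medians (IQR).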

Mus musculus [20] = test: Effect on long term memory of CF1 mouse assessed as reduction in latency during aquisition at 0.15 mg/kg by passive avoidance test; format: functional; method in brief: as §5
Mus musculus [21] = test: Antidepressant activity in CF1 mouse assessed as decrease in duration of immobility at 15 mg/kg during final 4 mins of the 6 mins session by forced swimming test; format: functional

SMILES: CN1[C@@H]2C[C@@H](OC(=O)[C@H](CO)c3ccccc3)C[C@H]1[C@@H]1O[C@@H]12
- Activity (Mus musculus [1]): Active

SMILES: CN1C(=O)CN=C(c2ccccc2)c2cc(Cl)ccc21 [DIAZEPAM]
- Activity (Mus musculus [2]): inactive
- Activity (Mus musculus [3]): inactive
- Activity (Mus musculus [4]): inactive
- Activity (Mus musculus [5]): inactive
- Activity (Mus musculus [6]): inactive
- Activity (Mus musculus [7]): 10%
- Activity (Mus musculus [8]): inactive
- Activity (Mus musculus [9]): Active
- Activity (Mus musculus [10]): 0%
- Activity (Mus musculus [11]): Active
- Activity (Mus musculus [12]): Active
- Activity (Mus musculus [13]): Active
- Activity (Mus musculus [14]): inactive
- Activity (Mus musculus [15]): Active

SMILES: C[C@]12N[C@H](Cc3ccccc31)c1ccccc12 [DIZOCILPINE]
- Activity (Mus musculus [16]): 33.36 s
- Activity (Mus musculus [17]): 8.4 s
- Activity (Mus musculus [18]): 16.5 s
- Activity (Mus musculus [19]): 6.2 s
- Activity (Mus musculus [20]): 6 s

SMILES: CN(C)CCCN1c2ccccc2CCc2ccccc21 [IMIPRAMINE]
- Activity (Mus musculus [21]): 46.05 s

SMILES: CCC1(c2ccccc2)C(=O)NC(=O)NC1=O [PHENOBARBITAL]
- Activity (Mus musculus [7]): 10%
- Activity (Mus musculus [10]): 0%
